Active and inactive are the calls of the source. The rule behind the calls is not given here.
Key:
[1] = target: Histamine H1 receptor (Homo sapiens) (UniProt P35367); test: Agonist activity at human recombinant H1 histamine receptor at 10^-5 M relative to control
[2] = Acute oral toxicity in Wistar rat by OECD up and down test guideline method; conditions: in vivo
Procedure, shortened: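 Female rats given a single oral dose under OECD Test Guideline No. 425 (Acute Oral Toxicity, Up-and-Down Procedure); acute toxicity class assigned.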

[3] = target: T1, 5-hydroxytryptamine receptor 2C (Homo sapiens) (UniProt P28335); test: Antagonist activity at human 5HT2C serotonin receptor at 10^-5 M relative to control; design: scale not given: the % may be the effect or the level left
T1 sequence (whole entry): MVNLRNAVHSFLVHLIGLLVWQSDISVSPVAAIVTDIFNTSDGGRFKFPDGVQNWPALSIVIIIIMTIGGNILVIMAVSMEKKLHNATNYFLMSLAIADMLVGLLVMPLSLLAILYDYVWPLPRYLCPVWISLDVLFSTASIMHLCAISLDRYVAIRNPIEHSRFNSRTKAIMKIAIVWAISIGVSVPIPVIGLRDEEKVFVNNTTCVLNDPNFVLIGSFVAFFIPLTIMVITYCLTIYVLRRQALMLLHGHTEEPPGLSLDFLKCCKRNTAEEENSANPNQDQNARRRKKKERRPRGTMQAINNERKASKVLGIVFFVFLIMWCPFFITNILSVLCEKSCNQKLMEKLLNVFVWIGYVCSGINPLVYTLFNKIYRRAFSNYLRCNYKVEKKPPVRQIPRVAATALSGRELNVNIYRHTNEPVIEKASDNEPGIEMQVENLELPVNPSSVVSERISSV

D(2) dopamine receptor = D(2) dopamine receptor (Homo sapiens, UniProt P14416); test: Displacement of [3H]-methylspiperone from human D2 long receptor expressed in HEK293 cells measured after 1 hr by liquid scintillation counter method; type: cell-based
Procedure, shortened: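 HEK293 membranes stably expressing human D2L receptor, incubated 1 h at 37°C, then filtered and retained radioactivity counted; (+)-butaclamol 1 μM defines nonspecific binding. Tested in triplicate at 7–8 concentrations (10⁻¹¹–10⁻⁴ M); Ki via Cheng-Prusoff, averaged over at least two independent experiments.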

[4] = target: T1, 5-hydroxytryptamine receptor 2C (Homo sapiens); test: Agonist activity at human 5HT2C serotonin receptor at 10^-5 M relative to control
[5] = target: T2, 5-hydroxytryptamine receptor 6 (Homo sapiens, UniProt P50406); test: Antagonist activity at human 5HT6 receptor expressed in HEK293 cells assessed as inhibition of 5-CT induced cAMP production measured after 30 mins by TR-FRET assay; type: functional, cell-based
in vitro = conditions: rat, microsomes
[6] = target: T1, 5-hydroxytryptamine receptor 2C (Homo sapiens); test: Displacement of [3H]mesulergine from human recombinant 5HT2C serotonin receptor at 10^-6M incubated for 120 mins by scintillation counter method relative to control
[7] = target: T2, 5-hydroxytryptamine receptor 6; test: Displacement of [3H]LSD from human 5HT6 receptor expressed in HEK293 cells measured after 1 hr by liquid scintillation counter method; type: cell-based
[8] = target: 5-hydroxytryptamine receptor 2B (Homo sapiens) (UniProt P41595); test: Antagonist activity at human recombinant 5HT2B receptor expressed in CHOK1 cells at 10^-6 M measured after 30 mins by HTRF assay relative to control; type: cell-based; design: scale not given: the % may be the effect or the level left
[9] = target: T3, 5-hydroxytryptamine receptor 1A (Homo sapiens, UniProt P08908); test: Displacement of [3H]-8-OH-DPAT from human 5HT1A receptor expressed in HEK293 cells incubated for 1 hr by liquid scintillation counter method; type: cell-based; conditions: read-out: Ki
T3 sequence (P08908 whole entry): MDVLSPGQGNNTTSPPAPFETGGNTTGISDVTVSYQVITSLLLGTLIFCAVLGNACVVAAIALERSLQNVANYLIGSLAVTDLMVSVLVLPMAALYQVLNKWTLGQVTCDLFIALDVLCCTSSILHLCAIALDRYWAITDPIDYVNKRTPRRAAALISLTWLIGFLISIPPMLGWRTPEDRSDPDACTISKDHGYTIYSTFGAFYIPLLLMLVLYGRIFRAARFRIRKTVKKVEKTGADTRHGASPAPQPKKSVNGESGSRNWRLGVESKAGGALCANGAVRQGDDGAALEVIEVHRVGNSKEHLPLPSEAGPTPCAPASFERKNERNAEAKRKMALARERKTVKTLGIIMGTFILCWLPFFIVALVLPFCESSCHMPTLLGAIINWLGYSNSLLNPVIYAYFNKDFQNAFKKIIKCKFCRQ
Procedure, shortened: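 HEK293 cells stably expressing human 5-HT1AR; membranes in 50 mM Tris–HCl, 0.1 mM EDTA, 4 mM MgCl2, 10 μM pargyline, 0.1% ascorbate; incubated 1 h at room temperature, then filtered. Nonspecific binding defined with 10 μM 5-HT.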

Rattus norvegicus = test: Reversal of scopolamine induced cognitive impairment in Sprague-Dawley rat assessed increase in discrimination index at 0.3 mg/kg, po cotreated with 0.3 mg/kg of donepezil pre treated for 2 hrs followed by scopolamine addition further treated for 30 mins and measured after 1 hr by novel object recognition test; type: functional, organism-based
Procedure, shortened: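 Male Sprague–Dawley rats (~250 g); open-field habituation 5 min 24 h before test. Compounds p.o. 120 min and scopolamine 1.25 mg/kg i.p. 30 min before 3-min familiarization trial; 3-min recognition trial 1 h later. Exploration video-tracked; discrimination index computed; one-way ANOVA with Newman–Keuls; n = 9–10 per group; mean ± SEM.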

[10] = target: Histamine H1 receptor (Homo sapiens) (UniProt P35367); test: Displacement of [3H] pyrilamine from human recombinant H1 histamine receptor at 10^-6 M measured after 60 mins by scintillation counting method relative to control
HepG2 = test: Cytotoxicity against human HepG2 cells assessed as reduction in cell viability measured after 24 hrs by Prestoblue assay; type: cell-based; conditions: HepG2, 24 h
Procedure, shortened: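 HepG2 cells seeded at 2x10^4 per well in DMEM with 10% FBS, grown 24 h (37°C, 5% CO2), then exposed 24 h to 1, 10, 50 and 100 μM compound. Viability read with PrestoBlue (fluorescence); membrane damage by ToxiLight (luminescence).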

[11] = Solubility of compound in water; type: physicochemical; conditions: water; read-out: solubility
[12] = target: 5-hydroxytryptamine receptor 2A (Homo sapiens, UniProt P28223); test: Displacement of [3H]ketanserin from human 5HT2A receptor expressed in CHOK1 cells incubated for 1 hr by liquid scintillation counter method; type: cell-based; conditions: read-out: Ki
Cytochrome P450 3A4 = Cytochrome P450 3A4 (Homo sapiens, UniProt P08684); test: Inhibition of human recombinant CYP3A4 expressed in Escherichia coli at […] using luciferin PFBE as substrate preincubated for 5 mins followed by NADPH addition measured after 30 mins by P450-Glo luminescence assay; type: ADME; conditions: recombinant enzyme, 0.5 h
Cytochrome P450 2D6 = Cytochrome P450 2D6 (Homo sapiens, UniProt P10635); test: Inhibition of human recombinant CYP2D6 expressed in Escherichia coli at 6.4 uM using luciferin ME-EGE as substrate preincubated for 5 mins followed by NADPH addition measured after 45 mins by P450-Glo luminescence assay; type: ADME; conditions: recombinant enzyme, 0.75 h
Procedure, shortened: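 P450-Glo luminescent assays: enzyme, proluciferin and compound (final 0.01–25 μM) preincubated 5 min, reaction started with NADPH regeneration system; incubated at room temperature 30 min (CYP3A4) or 45 min (CYP2D6).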

[13] = target: 5-hydroxytryptamine receptor 7 (Homo sapiens, UniProt P34969); test: Displacement of [3H]-5-CT from human 5HT7 receptor expressed in HEK293 cells measured after 1 hr by liquid scintillation counter method; type: cell-based; conditions: read-out: Ki
Sequence of 5-hydroxytryptamine receptor 7 (P34969 whole entry): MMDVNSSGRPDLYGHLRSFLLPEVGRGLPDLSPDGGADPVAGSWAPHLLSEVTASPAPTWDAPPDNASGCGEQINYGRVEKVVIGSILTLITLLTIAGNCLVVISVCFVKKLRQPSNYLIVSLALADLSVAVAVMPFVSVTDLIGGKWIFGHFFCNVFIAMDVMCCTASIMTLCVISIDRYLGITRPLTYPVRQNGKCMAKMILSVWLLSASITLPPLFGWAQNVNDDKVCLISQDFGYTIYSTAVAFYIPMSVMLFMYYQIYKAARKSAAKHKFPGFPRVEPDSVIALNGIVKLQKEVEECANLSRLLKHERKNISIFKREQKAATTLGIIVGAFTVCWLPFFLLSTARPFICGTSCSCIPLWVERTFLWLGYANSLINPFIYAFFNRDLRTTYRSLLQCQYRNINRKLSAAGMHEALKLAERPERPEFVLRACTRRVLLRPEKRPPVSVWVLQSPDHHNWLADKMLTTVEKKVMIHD

T2 sequence (P50406 whole entry): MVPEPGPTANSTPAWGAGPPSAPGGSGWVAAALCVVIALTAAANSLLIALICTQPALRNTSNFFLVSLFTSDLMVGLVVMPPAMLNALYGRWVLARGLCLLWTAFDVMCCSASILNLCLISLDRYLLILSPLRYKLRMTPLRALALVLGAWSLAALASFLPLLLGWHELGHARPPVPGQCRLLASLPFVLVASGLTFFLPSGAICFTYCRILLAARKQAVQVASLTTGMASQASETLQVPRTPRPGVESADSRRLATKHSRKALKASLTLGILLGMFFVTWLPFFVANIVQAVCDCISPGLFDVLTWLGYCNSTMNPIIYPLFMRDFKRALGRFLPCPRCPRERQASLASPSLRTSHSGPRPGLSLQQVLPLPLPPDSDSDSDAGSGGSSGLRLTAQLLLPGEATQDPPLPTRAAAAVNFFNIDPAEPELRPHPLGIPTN
Sequence of Histamine H1 receptor (Homo sapiens) (P35367 whole entry): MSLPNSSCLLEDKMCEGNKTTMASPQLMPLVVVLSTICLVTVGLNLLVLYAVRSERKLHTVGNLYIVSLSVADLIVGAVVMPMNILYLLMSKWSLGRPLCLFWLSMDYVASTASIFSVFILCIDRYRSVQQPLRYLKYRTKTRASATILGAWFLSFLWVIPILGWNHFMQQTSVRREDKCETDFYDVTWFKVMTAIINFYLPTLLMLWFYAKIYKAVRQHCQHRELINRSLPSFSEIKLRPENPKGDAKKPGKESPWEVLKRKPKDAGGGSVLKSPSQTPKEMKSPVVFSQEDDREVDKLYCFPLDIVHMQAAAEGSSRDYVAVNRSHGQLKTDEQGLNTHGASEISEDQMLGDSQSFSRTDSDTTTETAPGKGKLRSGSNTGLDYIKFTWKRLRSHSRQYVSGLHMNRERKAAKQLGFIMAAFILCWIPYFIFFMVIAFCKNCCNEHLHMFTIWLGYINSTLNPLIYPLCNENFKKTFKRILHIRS
Sequence of 5-hydroxytryptamine receptor 2A (P28223 whole entry): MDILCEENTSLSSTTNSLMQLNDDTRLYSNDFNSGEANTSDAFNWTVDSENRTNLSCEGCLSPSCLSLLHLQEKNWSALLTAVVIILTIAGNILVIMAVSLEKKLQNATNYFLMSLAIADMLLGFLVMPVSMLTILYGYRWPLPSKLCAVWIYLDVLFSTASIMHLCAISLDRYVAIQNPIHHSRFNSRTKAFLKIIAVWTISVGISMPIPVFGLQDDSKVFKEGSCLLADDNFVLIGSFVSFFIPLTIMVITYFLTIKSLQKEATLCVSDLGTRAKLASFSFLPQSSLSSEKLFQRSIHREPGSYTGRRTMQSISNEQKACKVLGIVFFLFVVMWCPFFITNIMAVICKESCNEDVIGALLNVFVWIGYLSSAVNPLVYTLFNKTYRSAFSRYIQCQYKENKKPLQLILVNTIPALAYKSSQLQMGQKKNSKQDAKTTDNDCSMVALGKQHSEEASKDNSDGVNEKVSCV
Sequence of Cytochrome P450 2D6 (P10635 whole entry): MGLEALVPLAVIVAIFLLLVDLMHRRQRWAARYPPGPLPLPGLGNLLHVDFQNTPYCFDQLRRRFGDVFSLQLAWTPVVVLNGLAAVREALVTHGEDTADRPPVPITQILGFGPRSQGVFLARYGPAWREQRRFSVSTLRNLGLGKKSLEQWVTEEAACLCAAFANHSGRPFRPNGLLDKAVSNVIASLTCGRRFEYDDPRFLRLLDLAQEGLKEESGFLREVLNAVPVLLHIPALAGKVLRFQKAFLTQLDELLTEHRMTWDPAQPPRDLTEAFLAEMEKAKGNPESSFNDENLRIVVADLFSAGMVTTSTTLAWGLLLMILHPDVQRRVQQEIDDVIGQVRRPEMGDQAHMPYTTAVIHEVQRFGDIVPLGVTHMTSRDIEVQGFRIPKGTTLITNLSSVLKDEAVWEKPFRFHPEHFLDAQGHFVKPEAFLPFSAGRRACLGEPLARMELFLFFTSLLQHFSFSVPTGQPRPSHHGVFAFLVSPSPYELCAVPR
Sequence of D(2) dopamine receptor (P14416 whole entry): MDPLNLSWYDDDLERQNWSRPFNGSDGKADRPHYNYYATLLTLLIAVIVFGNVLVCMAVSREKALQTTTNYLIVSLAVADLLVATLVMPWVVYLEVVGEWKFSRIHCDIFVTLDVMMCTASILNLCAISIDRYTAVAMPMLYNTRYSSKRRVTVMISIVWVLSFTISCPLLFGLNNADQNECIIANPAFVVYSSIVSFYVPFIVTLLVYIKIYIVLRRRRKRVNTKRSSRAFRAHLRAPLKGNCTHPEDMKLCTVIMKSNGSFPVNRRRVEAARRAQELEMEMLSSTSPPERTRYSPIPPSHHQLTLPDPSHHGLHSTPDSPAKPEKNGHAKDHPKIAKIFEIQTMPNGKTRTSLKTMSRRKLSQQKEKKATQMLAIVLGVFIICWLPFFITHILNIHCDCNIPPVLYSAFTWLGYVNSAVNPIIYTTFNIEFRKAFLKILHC
Sequence of 5-hydroxytryptamine receptor 2B (Homo sapiens) (P41595 whole entry): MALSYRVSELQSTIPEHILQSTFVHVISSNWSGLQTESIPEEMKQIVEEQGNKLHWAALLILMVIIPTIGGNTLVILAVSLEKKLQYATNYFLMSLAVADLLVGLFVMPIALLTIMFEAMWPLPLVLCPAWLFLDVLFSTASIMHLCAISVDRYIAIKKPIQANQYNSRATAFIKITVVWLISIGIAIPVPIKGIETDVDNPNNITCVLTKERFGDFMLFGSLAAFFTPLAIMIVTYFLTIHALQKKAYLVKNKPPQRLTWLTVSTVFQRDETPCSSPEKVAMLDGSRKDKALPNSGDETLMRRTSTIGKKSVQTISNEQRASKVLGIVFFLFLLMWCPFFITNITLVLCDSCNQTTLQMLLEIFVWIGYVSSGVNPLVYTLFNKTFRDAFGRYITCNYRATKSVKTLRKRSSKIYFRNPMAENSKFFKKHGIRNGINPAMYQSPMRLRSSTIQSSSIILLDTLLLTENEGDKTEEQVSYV
Sequence of Cytochrome P450 3A4 (P08684 whole entry): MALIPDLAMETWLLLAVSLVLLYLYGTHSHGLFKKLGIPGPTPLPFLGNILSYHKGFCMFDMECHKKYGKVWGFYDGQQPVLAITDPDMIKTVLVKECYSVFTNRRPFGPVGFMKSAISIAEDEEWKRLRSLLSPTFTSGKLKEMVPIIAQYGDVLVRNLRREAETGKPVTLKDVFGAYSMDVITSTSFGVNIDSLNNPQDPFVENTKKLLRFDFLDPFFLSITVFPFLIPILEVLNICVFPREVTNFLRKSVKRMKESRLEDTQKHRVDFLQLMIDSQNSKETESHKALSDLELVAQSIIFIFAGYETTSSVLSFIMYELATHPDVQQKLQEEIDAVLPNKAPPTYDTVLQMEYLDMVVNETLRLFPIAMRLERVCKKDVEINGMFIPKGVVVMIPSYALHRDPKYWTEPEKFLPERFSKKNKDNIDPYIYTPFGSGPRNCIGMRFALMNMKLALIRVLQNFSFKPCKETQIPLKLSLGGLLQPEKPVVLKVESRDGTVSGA

With Cc1nc(N)[nH]c1-c1cn(S(=O)(=O)c2cccc3ccccc23)c2ccccc12.Cl the Activity [1] was -1.3%, the LD50 [2] was > 2000 mg/kg and the Activity [3] was 50.3%. For the same compound, the Ki (D(2) dopamine receptor) was 1.17 µM, the Activity [4] was 21.3% and the Kb [5] was 0.0048 µM. For the same compound, the half-life (in vitro) was 23 min, the inhibition [6] was 52.7% and the Ki [7] was 0.008 µM. The Activity [8] was -2.8%, the Ki [9] was > 10 µM and the Activity (Rattus norvegicus) was “Active”. For the same compound, the inhibition [10] was 70.1%, the IC50 (HepG2) was 15.7 µM and the solubility [11] was 1000 to 10000 µg/mL. For the same compound, the Ki [12] was 0.49 µM, the INH (Cytochrome P450 3A4) was “Active” and the “inhibition (INH)” value (Cytochrome P450 2D6) was “Active”. The Ki [13] was 2.51 µM.
